L929 necroptosis: blocks zVAD induced death of L929 cells | L929 zVAD necroptosis rescue, ATP luminescence, 24 h; with zVAD 60 µM | viability rescue, % at 10 µM | 220,000 compounds, 0.38% hits;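 active means activation, scaled between plate controls, above about 75%, limit read from the data; inactive means activation under that limit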;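 further: 0% = zVAD with DMSO and 100% = DMSO alone without zVAD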
Hck Nef HTS: blocks Nef-activated human Hck kinase; AID 463187; 220,000 compounds, 0.68% hits; P08631; Recombinant Hck-YEEI plus Nef, Z-Lyte FRET kinase assay; inhibition, % at 20 µM;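 active means Hck-Nef kinase inhibition above about 50%, limit read from the data; inactive means inhibition below that limit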;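 further: 0% = DMSO with Hck plus Nef and 100% = Hck alone without Nef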
MDM2 E3 inh: Mdm2 E3 ligase (human) inhibition; Q00987; cell-based MDM2 ubiquitination luciferase reporter, 2 h; 0 = plate control, 100 = twice control, blank-subtracted; signal enhancement, % at 5 µM; 210,000 compounds, 0.11% hits;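 active means signal enhancement of 30% or more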;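 further: luminescence tracks abundance of the self-degrading MDM2-luciferase fusion protein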
Target sequence (Q00987 whole entry, looked up, the tested form may be a part): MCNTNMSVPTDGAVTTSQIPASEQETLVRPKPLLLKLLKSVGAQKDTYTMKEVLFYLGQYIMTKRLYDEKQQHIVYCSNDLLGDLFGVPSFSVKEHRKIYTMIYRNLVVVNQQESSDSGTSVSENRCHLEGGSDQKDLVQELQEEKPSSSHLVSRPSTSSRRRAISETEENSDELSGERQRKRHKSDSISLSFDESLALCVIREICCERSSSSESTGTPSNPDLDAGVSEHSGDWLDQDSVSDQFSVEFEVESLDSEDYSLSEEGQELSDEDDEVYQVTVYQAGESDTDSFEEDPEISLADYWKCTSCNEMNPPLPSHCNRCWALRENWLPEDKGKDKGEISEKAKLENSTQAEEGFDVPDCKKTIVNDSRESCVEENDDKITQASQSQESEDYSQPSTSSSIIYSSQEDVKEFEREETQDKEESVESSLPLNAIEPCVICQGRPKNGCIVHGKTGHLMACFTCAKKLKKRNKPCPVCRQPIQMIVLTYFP
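System: stable MDM2–luciferase fusion reporter cells / Input: 2000 cells seeded into each well / Schedule: 4 h settle plus 2 h compound, 37 °C / Compound: single-point 5 µM / Buffer or medium: cells held in DMEM / Benchmarks: control and blank well means / Evaluation: percent signal gain over controls, blank-subtracted / Measured by: luciferase luminescence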
Autophagy mod: alters autophagy in cells | 190,000 compounds, 0.98% hits | AID 463193 | MEF GFP-LC3 puncta imaging; test concentration mostly 10 µM | calls only at 10 µM (by protocol);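 active means percentage of spot-positive cells more than 3 SD above its plate mean, without a fluorescence outlier flag or 80% toxicity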;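 further: spot-positive cell cutoff set from DMSO-treated cells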
TNF necrop inh: inhibitors of TNF-alpha induced necroptosis in Jurkat FADD-/- cells; 220,000 compounds, 0.068% hits; Jurkat FADD-/- TNF necroptosis rescue, ATP luminescence, 24 h; 0 = TNF only, 100 = no-TNF cells; activation (protection from cell death), % at 10 µM;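 active means activation, meaning protection from cell death, of at least 50% relative to plate controls; inactive means activation below 50%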;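 further: necroptosis triggered by 40 ng/mL TNF-alpha added together with compound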
Dynein transport: blocks dynein driven cargo transport along microtubules. z-score, hits read low. 220,000 compounds, 0.47% hits. 3617.4 mouse cells, GR-EGFP nuclear translocation imaging; test concentration mostly 20 µM; stimulated with dexamethasone, 1 µM; stronger effect = lower value;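 active means plate z-score of nuclear minus cytoplasmic receptor signal below a set negative limit, without overly bright fluorescence or cell loss, cut at about -3.5 in these data, passing the limit was not always enough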;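 further: z-score of nuclear minus cytoplasmic ring GR-EGFP intensity difference per well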
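Also added – dexamethasone, 1.0 µM final · Buffer or medium – tet-free, stripped-serum medium · Schedule – induction 48 h, compound 1 h, agonist 30 min · Detection – formaldehyde fixation, Hoechst nuclear stain, 10x automated fluorescence imaging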
The depositor's hits bear a star; i = inactive; ? = inconclusive; / = no result shown; + = active, no number. A selection: hits, their analogues and other compounds. The true share with any hit is near 2.4%.

SMILES | L929 necroptosis | Hck Nef HTS | MDM2 E3 inh | Autophagy mod | TNF necrop inh | Dynein transport
Cc1cc(N2CCN(c3ccccc3)CC2)n2ncnc2n1 | 0 | 21 | 5 | i | -1 | -0.052
COc1cccc2c1c(NC(=O)Nc1ccc(F)cc1F)nn2C | 0 | 27 | -18 | / | 3 | -0.052
Cc1ccc(NC(=O)CN(C)C(=O)CSc2nncn2C)cc1 | 0 | 18 | -11 | i | 0 | -0.16
O=C(Nc1ccc(Cl)cc1)Nc1ccccc1Sc1ncc([N+](=O)[O-])s1 | 0 | -1 | -12 | / | -20 | -1.9
CCOC(=O)c1oc2nc3c(cc2c1N)CCCC3 | 2 | 9 | -16 | / | 3 | 0.63
CCC(CO)NC(=O)c1ccccc1C(F)(F)F (configuration not stated) | 0 | -11 | -20 | / | 1 | 1.5
COc1cc(-c2nc3ccccc3s2)ccc1O | 0 | 155* | -4 | i | -2 | 0.31
COC(=O)Cc1c(C)c2cc(Cl)c(OC(=O)c3ccco3)cc2oc1=O | 0 | 102* | -11 | i | 1 | -0.54
CC1=C(C#N)C(C(F)(F)F)(C(F)(F)F)N=C(c2ccco2)N1 | -1 | 7 | 9 | i | -2 | -0.21
COc1ccc(NC(=O)c2ccco2)cc1NC(=O)c1cccc(OC(C)C)c1 | 7 | 1 | -11 | + | -5 | -0.013
CCOC(=O)/C=c1\s/c(=C\c2sccc2C)c(=O)n1CC(=O)NCc1ccc(C)cc1 | 0 | -8 | / | + | -1 | -1
Cc1ccc(/C=C2/NC(=O)N(Cc3ccccc3F)C2=O)s1 | 2 | -29 | -17 | + | 1 | -1.3
CCOC(=O)c1cc2c(=O)n3ccccc3nc2n(CCOC)c1=NC(=O)c1ccncc1 | 0 | 48 | 6 | i | -3 | 2
CC1=NN(c2ccccc2)C(=O)/C1=C/C=C/C=C/N(C)C | 1 | 29 | -7 | i | -6 | -0.11
CCOC(CNC(=O)c1ccc2c(c1)ncn2-c1cccc(F)c1)OCC | 69 | 31 | 4 | i | 1 | -0.24
O=C(/C=C/c1ccc(N2CCC(c3ccccc3)=N2)cc1)c1ccccc1 | 1 | -101 | -10 | ? | 0 | -5.7*
Cc1cccc(C(=O)N=c2c(C#N)cc3c(=O)n4cccc(C)c4nc3n2Cc2ccco2)c1 | -1 | 28 | -18 | + | -10 | -1.7
N#Cc1c(NC(=S)NC(=O)c2ccccc2)sc2c1CCN(CCc1ccccc1)C2 | 0 | 9 | -2 | + | 2 | -0.34
O=C(O)/C=C/c1ccc([N+](=O)[O-])o1 | 0 | 27 | -13 | i | -2 | -0.54
CCn1c([N+](=O)[O-])nc2c1c(=O)[nH]c(=O)n2C | -2 | -15 | -6 | i | 51* | -3.2
O=C(N/N=C/c1ccco1)c1cccc(N2Cc3ccccc3C2)c1 | 1 | 39 | -2 | i | 0 | -0.77
CCOCCCn1c(=NC(C)=O)c(C(=O)OCC)cc2c(=O)n3ccccc3nc21 | 0 | 119* | -22 | i | 0 | 1.5
Cc1nonc1NC(=O)CSc1nc2c(C)cccc2cc1C#N | 1 | 19 | 1 | + | -1 | 0.64
O=C1c2ccccc2C(=O)C12OC2c1ccc(Cl)cc1Cl (configuration not stated) | 4 | 6 | -24 | i | 1 | -4.6*
Cn1c(N)c(C(=O)COC(=O)COc2ccc3ccccc3c2)c(=O)n(C)c1=O | 3 | 23 | -4 | i | 0 | -0.42
CCSc1ncc(/C=N/Nc2ccc([N+](=O)[O-])cc2)n1C | 1 | 0 | -4 | + | 1 | -0.94
CC(=O)c1cc2c(C)c(C(=O)c3ccccc3)oc2cc1O | 1 | -8 | -66 | i | 1 | -0.099
